According to ChEMBL document CHEMBL1133603, “Synthesis and antimalarial activity of artemisinin derivatives containing an amino group” (2000):
Where “and” joins values, the source holds several entries; their conditions need not be identical. Equal entries are not always repeated.

Experiments:
Monkey [1] = assay: Percent parasitaemia before treatment at a dose of 3.16 mg/kg/day after oral administration on Plasmodium knowlesi in rhesus monkeys (7-day treatment); assay type: functional, Cercopithecidae
Outline: (§1)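 Rhesus monkeys inoculated intravenously on D0 with 2 × 107 P. knowlesi. Compounds given orally once daily D0–D6 (7-day treatment) at 3.16 or 10.0 mg/kg/day, as stated per line. Parasitaemia followed to assess clearance rapidity; cure or recrudescence also recorded.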

Monkey [2] = assay: Mean time for 90% reduction in parasitaemia at a dose of 10 mg/kg/day after oral administration on Plasmodium knowlesi in rhesus monkeys (7-day treatment); assay type: functional, Cercopithecidae; outline: as §1
Monkey [3] = assay: Time of clearance after oral administration on Plasmodium knowlesi in rhesus monkeys (7-day treatment); assay type: functional, Cercopithecidae; outline: as §1
Monkey [4] = assay: Mean time for 50% reduction in parasitaemia at a dose of 3.16 mg/kg/day after oral administration on Plasmodium knowlesi in rhesus monkeys (7-day treatment); assay type: functional, Cercopithecidae; outline: as §1
Monkey [5] = assay: Percent parasitaemia before treatment at a dose of 10 mg/kg/day after oral administration on Plasmodium knowlesi in rhesus monkeys (7-day treatment); assay type: functional, Cercopithecidae; outline: as §1
Plasmodium berghei [6] = assay: Antimalarial activity against Plasmodium berghei K173 after peroral dose
Monkey [7] = assay: Mean time for 90% reduction in parasitaemia at a dose of 3.16 mg/kg/day after oral administration on Plasmodium knowlesi in rhesus monkeys (7-day treatment); assay type: functional, Cercopithecidae; outline: as §1
Monkey [8] = assay: Mean time for 50% reduction in parasitaemia at a dose of 10 mg/kg/day after oral administration on Plasmodium knowlesi in rhesus monkeys (7-day treatment); assay type: functional, Cercopithecidae; outline: as §1
Plasmodium berghei [9] = assay: Antimalarial activity against Plasmodium berghei K173 after peroral dose; remark: listed apart in the source
Plasmodium berghei [10] = assay: Antimalarial activity against Plasmodium berghei […] after subcutaneous dose; assay type: functional
Outline: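 Mice inoculated intraperitoneally on day 0 with 1.5 × 107 P. berghei K173 parasitized cells. Test agents dissolved or ground in water or peanut oil, given once daily D0–D3 at 0.625, 1.25, 2.5, 5 and 10 mg/kg, orally or subcutaneously. Blood smears taken D4, stained and examined by microscopy.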

Monkey [11] = assay: Percent parasitaemia before treatment at a dose of 10 mg/kg/day after oral administration on Plasmodium knowlesi in rhesus monkeyss (7-day treatment); assay type: functional, Cercopithecidae; outline: as §1

## C[C@@H]1CCC2[C@@H](C)[C@@H](OCCN(C)C)O[C@@H]3O[C@@]4(C)CCC1[C@@]23OO4.O=C(O)C(=O)O (stereo partly specified)
Monkey [1]
  Parasitemia: 51.5%
Monkey [2]
  Reduction: 13.98 h
Monkey [3]
  Parasite_Clearance_time: 44 h
Monkey [4]
  Reduction: 5.29 h
Monkey [5]
  Parasitemia: 42.5%
Plasmodium berghei [6]
  SD90: 4.71 mg/kg/day
Monkey [7]
  Reduction: 12.09 h
Monkey [8]
  Reduction: 6.25 h
Plasmodium berghei [9]
  SD50: 1.61 mg/kg/day
Plasmodium berghei [10]
  SD50: 24.57 mg/kg/day
  SD90: 255.83 mg/kg/day

## CCN(CC)CCO[C@H]1O[C@@H]2O[C@@]3(C)CCC4[C@H](C)CCC([C@H]1C)[C@]42OO3.O=C(O)C(=O)O (stereo partly specified)
Monkey [3]
  Parasite_Clearance_time: 52 h
Monkey [4]
  Reduction: 4.5 h
Monkey [7]
  Reduction: 11.38 h
Plasmodium berghei [10]
  SD50: 24.57 mg/kg/day
  SD90: 255.83 mg/kg/day

## C[C@@H]1CCC2[C@@H](C)[C@@H](OCCNCCO)O[C@@H]3O[C@@]4(C)CCC1[C@@]23OO4.O=C(O)/C=C\C(=O)O (stereo partly specified)
Monkey [3]
  Parasite_Clearance_time: 52 h
Monkey [4]
  Reduction: 4.5 h
Monkey [11]
  Parasitemia: 74%
Plasmodium berghei [6]
  SD90: 5.08 mg/kg/day
Monkey [7]
  Reduction: 11.38 h
Plasmodium berghei [9]
  SD50: 1.74 mg/kg/day
Plasmodium berghei [10]
  SD50: 27.66 mg/kg/day
  SD90: 165.96 mg/kg/day

## C[C@@H]1CCC2[C@@H](C)[C@@H](OCCCN3CCOCC3)O[C@@H]3O[C@@]4(C)CCC1[C@@]23OO4.O=C(O)/C=C/C(=O)O (stereo partly specified)
Plasmodium berghei [6]
  SD90: 11.19 mg/kg/day
Plasmodium berghei [9]
  SD50: 1.33 mg/kg/day

## C[C@@H]1CCC2[C@@H](C)[C@@H](OCCN3CCOCC3)O[C@@H]3O[C@@]4(C)CCC1[C@@]23OO4.O=C(O)/C=C\C(=O)O (stereo partly specified)
Plasmodium berghei [6]
  SD90: 7.29 mg/kg/day
Plasmodium berghei [9]
  SD50: 1.82 mg/kg/day

## C[C@@H]1CCC2[C@@H](C)[C@@H](OCCCN3CCOCC3)O[C@@H]3O[C@@]4(C)CCC1[C@@]23OO4.O=C(O)/C=C\C(=O)O (stereo partly specified)
Monkey [3]
  Parasite_Clearance_time: 40 h
Monkey [4]
  Reduction: 5.19 h
Plasmodium berghei [6]
  SD90: 5.28 mg/kg/day
Monkey [7]
  Reduction: 11.8 h
Plasmodium berghei [9]
  SD50: 1.82 mg/kg/day
Plasmodium berghei [10]
  SD50: 5.57 mg/kg/day
  SD90: 302.49 mg/kg/day

## C[C@@H]1CCC2[C@@H](C)[C@@H](OCCN3CCOCC3)O[C@@H]3O[C@@]4(C)CCC1[C@@]23OO4.O=C(O)C(=O)O (stereo partly specified)
Plasmodium berghei [6]
  SD90: 5.26 mg/kg/day
Plasmodium berghei [9]
  SD50: 1.61 mg/kg/day

## C[C@H]1C(OC(=O)CCC(=O)O)O[C@@H]2O[C@@]3(C)CCC4[C@H](C)CCC1[C@]42OO3 (stereo partly specified)
Monkey [1]
  Parasitemia: 42.7%
Monkey [2]
  Reduction: 13.74 h
Monkey [3]
  Parasite_Clearance_time: 50 h and 54 h
Monkey [4]
  Reduction: 7.84 h
Monkey [5]
  Parasitemia: 35%
Plasmodium berghei [6]
  SD90: 23.39 mg/kg/day
Monkey [7]
  Reduction: 13.3 h
Monkey [8]
  Reduction: 8.21 h
Plasmodium berghei [9]
  SD50: 6.33 mg/kg/day
